The values that follow come from ChEMBL document CHEMBL1795305, “Sorafenib derivatives induce apoptosis through inhibition of STAT3 independent of Raf” (Eur J Med Chem, 2011).

Experiment [1] deals with PLC-PRF-5. In words: Induction of apoptosis in human PLC/PRF/5 at 5 to 10 uM by flow cytometry. The experiment is classed as functional. The method in brief:
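PLC5 cells treated 24 h at 5 and 10 µM; trypsinized, washed in PBS, stained with propidium iodide 30 min at 37 °C in the dark; apoptotic fraction read as sub-G1 population by flow cytometry; triplicate experiments.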
A general note: Flow cytometry measures light scatter and fluorescence of single cells or particles in a stream.

Experiment [2] concerns the target Signal transducer and activator of transcription 3 (Homo sapiens) (UniProt P40763). In words: Inhibition of STAT3-mediated cyclin D1 protein expression in human PLC/PRF/5 cells at 5 to 10 uM after 24 hrs by Western blot analysis. The class given is cell-based. The method, boiled down:
(§1)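 PLC5 cells in FBS-containing medium treated 24 h at 5 and 10 µM; whole-cell lysates immunoblotted for phospho-STAT3, total STAT3, cyclin D1 and survivin.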
(In general: A western blot detects proteins with antibodies after separation by electrophoresis.)

Experiment [3] shares this target. In words: Inhibition of STAT3-mediated survivin expression in human PLC/PRF/5 cells at 5 to 10 uM after 24 hrs by Western blot analysis. The class given is cell-based. The method, boiled down:
as §1

For experiment [4], the system named is PLC-PRF-5. In words: Induction of apoptosis in human PLC/PRF/5 cells assessed as DNA fragmentation at 5 to 10 uM by ELISA. The class given is functional, cell-based. The method in brief: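 PLC5 cells treated 24 h at 5 and 10 µM in culture; cell death quantified as DNA fragmentation by ELISA kit following manufacturer's standard protocol.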
The target in experiment [5] is RAF proto-oncogene serine/threonine-protein kinase (Homo sapiens) (UniProt P04049). In words: Inhibition of raf kinase in human PLC/PRF/5 cell lysate at 10 uM after 24 hrs.
The target in experiment [6] is Signal transducer and activator of transcription 3 (Homo sapiens) (UniProt P40763). In words: Inhibition of IL6-induced STAT3 phosphorylation in human PLC/PRF/5 cells at 10 uM after 24 hrs by ELISA. The class given is cell-based. The method, boiled down: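 PLC5 cells pre-treated with IL-6 1 ng/mL, then exposed to compound at 10 µM for 24 h; lysates incubated on antibody-coated plate capturing phospho- and non-phospho-STAT3; phospho-STAT3 detected by absorbance at 450 nm; mean ± SD, N = 3.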
Background: ELISA stands for enzyme-linked immunosorbent assay.

Experiment [7] is described as follows: Cytotoxicity against human PLC/PRF/5 cells assessed as growth inhibition. The experiment is classed as functional, cell-based.
Experiment [8] has as its target RAF proto-oncogene serine/threonine-protein kinase (Homo sapiens) (UniProt P04049). Particulars: 5 uM.

Calls of active or inactive are those of the source. The calls are words filed in the database; no cut-off is given here.

Signal transducer and activator of transcription 3 (Homo sapiens), sequence (P40763 whole entry): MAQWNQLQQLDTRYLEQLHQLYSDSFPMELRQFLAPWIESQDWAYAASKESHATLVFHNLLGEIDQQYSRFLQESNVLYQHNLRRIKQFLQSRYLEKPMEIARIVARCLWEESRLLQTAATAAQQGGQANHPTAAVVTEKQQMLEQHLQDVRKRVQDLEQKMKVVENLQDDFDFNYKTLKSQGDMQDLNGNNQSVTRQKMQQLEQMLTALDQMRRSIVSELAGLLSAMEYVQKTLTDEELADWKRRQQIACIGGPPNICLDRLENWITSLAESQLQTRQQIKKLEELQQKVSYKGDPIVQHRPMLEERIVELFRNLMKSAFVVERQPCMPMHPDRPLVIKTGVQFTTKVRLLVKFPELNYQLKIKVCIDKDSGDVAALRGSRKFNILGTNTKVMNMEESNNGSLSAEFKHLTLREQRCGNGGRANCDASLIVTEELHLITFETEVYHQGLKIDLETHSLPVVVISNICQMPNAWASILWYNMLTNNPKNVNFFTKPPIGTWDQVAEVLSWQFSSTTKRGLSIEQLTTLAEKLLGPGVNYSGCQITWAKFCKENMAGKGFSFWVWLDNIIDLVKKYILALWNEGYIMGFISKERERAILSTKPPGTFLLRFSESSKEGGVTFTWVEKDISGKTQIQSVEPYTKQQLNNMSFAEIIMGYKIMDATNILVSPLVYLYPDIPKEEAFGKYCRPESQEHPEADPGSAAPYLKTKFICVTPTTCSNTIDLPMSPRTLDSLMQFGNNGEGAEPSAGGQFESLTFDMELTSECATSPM

By inhibition is commonly meant the relative decrease from the control value, in per cent. Consider SC-1 [listing 1 of 2 here], for which the result with PLC-PRF-5 [1] and in the experiment with PLC-PRF-5 [4] was Active. Besides, the inhibition result in experiment [2], in experiment [3] and in experiment [6] was “Active” each time. The inhibition result in experiment [5] was “inactive”. Broadly, the IC50 is the midpoint of a concentration-inhibition curve. For `CNC(=O)c1cc(Oc2ccc(NC(=O)c3cc(C(F)(F)F)ccc3F)cc2)ccn1`, the IC50 in experiment [7] (Homo sapiens, PLC-PRF-5) is above 40 µM. Still for that read-out and setting: in the case of `CNC(=O)c1cc(Oc2ccc(NC(=O)c3cc(C(F)(F)F)cc(C(F)(F)F)c3)cc2)ccn1` it was above 40 µM; in that of `O=C(Nc1ccc(Oc2ccnc3ccccc23)cc1)c1cc(C(F)(F)F)cc(C(F)(F)F)c1`, 16 µM; in that of `CNC(=O)c1cc(Oc2ccc(NS(=O)(=O)c3ccc4ccccc4c3)cc2)ccn1`, above 40 µM. The same measure, in the same setting: the value for `O=[N+]([O-])c1cc(C(F)(F)F)ccc1S(=O)(=O)Nc1ccc(Oc2ccnc3c([N+](=O)[O-])cccc23)cc1` was above 40 µM; that for `O=[N+]([O-])c1cccc2c(Oc3ccc(NS(=O)(=O)c4ccc(C(F)(F)F)cc4Br)cc3)ccnc12` was above 40 µM; that for `CNC(=O)c1cc(Oc2ccc(NS(=O)(=O)c3ccccc3[N+](=O)[O-])cc2)ccn1` was above 40 µM. Same read-out and setting: the value for `O=C(Nc1ccc(Oc2ccnc3ccccc23)cc1)c1cc(C(F)(F)F)ccc1F` was 21.1 µM; that for `O=C(Nc1ccc(Oc2ccnc3c([N+](=O)[O-])cccc23)cc1)c1cc(C(F)(F)F)ccc1F` was above 40 µM; that for `CC(=O)Nc1cccc2c(Oc3ccc(NC(=O)c4cc(C(F)(F)F)cc(C(F)(F)F)c4)c(C)c3)ccnc12` was above 40 µM.

Turning to `CNC(=O)c1cc(Oc2ccc(NC(=O)c3ccc(C(F)(F)F)cc3)cc2)ccn1`, the IC50 in experiment [7] (Homo sapiens, PLC-PRF-5) was above 40 µM.

For `O=S(=O)(Nc1ccc(Oc2ccnc3ccccc23)cc1)c1ccc(C(F)(F)F)cc1Br`, the IC50 in experiment [7] (Homo sapiens, PLC-PRF-5) was above 40 µM.

With `O=C(Nc1ccc(Oc2ccnc3c([N+](=O)[O-])cccc23)cc1)c1cc(C(F)(F)F)cc(C(F)(F)F)c1`, the IC50 in experiment [7] (Homo sapiens, PLC-PRF-5) is above 40 µM. The same measure, in the same setting: the value for `Cc1cc(Oc2ccnc3c([N+](=O)[O-])cccc23)ccc1NC(=O)c1cc(C(F)(F)F)cc(C(F)(F)F)c1` was above 40 µM. Regarding SC-1 [listing 2 of 2 here], the half-maximal inhibitory concentration (IC50) in experiment [7] (plc-prf-5) stood at 7.5 µM. For `CC(=O)Nc1cccc2c(Oc3cccc(NC(=O)c4cc(C(F)(F)F)cc(C(F)(F)F)c4)c3)ccnc12`, the half-maximal inhibitory concentration (IC50) in experiment [7] (Homo sapiens, PLC-PRF-5) amounted to 10.8 µM. Consider `CNC(=O)c1cc(Oc2ccc(NS(=O)(=O)c3ccccc3)cc2)ccn1`, for which the IC50 in experiment [7] (Homo sapiens, PLC-PRF-5) was above 40 µM.

For the compound `CNC(=O)c1cc(Oc2ccc(NC(=O)Nc3ccc(Cl)c(C(F)(F)F)c3)cc2)ccn1` [SORAFENIB], the IC50 in experiment [7] (Homo sapiens, PLC-PRF-5) amounted to 8.3 µM. In experiment [8], this compound showed an inhibition of 50%. Regarding `Nc1cccc2c(Oc3cccc(NC(=O)c4cc(C(F)(F)F)cc(C(F)(F)F)c4)c3)ccnc12`, in experiment [7] (Homo sapiens, PLC-PRF-5), the IC50 was found to be 19 µM. As for `O=[N+]([O-])c1cc(C(F)(F)F)ccc1S(=O)(=O)Nc1ccc(Oc2ccnc3ccccc23)cc1`, the IC50 in experiment [7] (Homo sapiens, PLC-PRF-5) was above 40 µM. Also, the inhibition result in experiment [2] and in experiment [3] was “inactive” in each case. As for `CNC(=O)c1cc(Oc2ccc(NS(=O)(=O)c3ccc(F)cc3)cc2)ccn1`, the IC50 in experiment [7] (Homo sapiens, PLC-PRF-5) was above 40 µM. On the same count and under the same terms, the value for `O=C(Nc1cccc(Oc2ccnc3c([N+](=O)[O-])cccc23)c1)c1cc(C(F)(F)F)cc(C(F)(F)F)c1` was above 40 µM; that for `CNC(=O)c1cc(Oc2ccc(NS(=O)(=O)c3ccc([N+](=O)[O-])cc3)cc2)ccn1` was above 40 µM. As to `CNC(=O)c1cc(Oc2ccc(NS(=O)(=O)c3ccc(C(F)(F)F)cc3Br)cc2)ccn1`, the IC50 in experiment [7] (Homo sapiens, PLC-PRF-5) is above 40 µM. With `CNC(=O)c1cc(Oc2ccc(NS(=O)(=O)c3ccc(C(C)(C)C)cc3)cc2)ccn1`, in experiment [7] (Homo sapiens, PLC-PRF-5), the half-maximal inhibitory concentration (IC50) was above 40 µM. Regarding `Cc1cc(Oc2ccnc3c(N)cccc23)ccc1NC(=O)c1cc(C(F)(F)F)cc(C(F)(F)F)c1`, the IC50 in experiment [7] (Homo sapiens, PLC-PRF-5) worked out at 25.4 µM.
